Results taken from ChEMBL document CHEMBL4052646, “Synthesis of nοvel artemisinin dimers with polyamine linkers and evaluation of their potential as anticancer agents” (Bioorg Med Chem, 2017).
Activity calls are given as the source filed them. No cut-off for these calls is given here.

Tests used:
MCF7 [1] = assay: Induction of ROS production in human MCF7 cells after 4 to 6 hrs by carboxy-H2DCFDA dye based fluorescence assay; format: functional, cell-based
In short: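 MCF7 cells seeded at 15×10^3/well, exposed to agents 24 h later for 4 h. After PBS washes, cells loaded with 50 µM carboxy-H2DCFDA for 15 min in the dark. Fluorescence read at excitation 492–495 nm and emission 517–527 nm.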

MCF7 [2] = assay: Decrease in pleiotrophin secretion in conditioned media of human MCF7 cells at 10 uM after 24 hrs by Western blot analysis; format: functional, cell-based
In short: (§1)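 MCF7 cells treated with 10 µM agent for 24 h. PTN in the whole conditioned medium was captured on heparin-Sepharose for 16 h at 4°C and eluted in reducing Laemmli buffer. Lysates were run in parallel. Blots were probed with mouse anti-PTN (1:1,000), normalised to β-actin, and quantified by densitometry as percent of untreated (n=3).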

Chorioallantoic membrane = assay: In vivo antiangiogenic activity in Leghorn chicken embryo chorioallantoic membrane assessed as decrease in total vessel length at 10 nmol/egg after 48 hrs relative to control; format: functional, Gallus gallus; set-up: scale not given: the % may be the effect or the level left
In short: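 Windows opened in fertilized Leghorn eggs on day 4. On day 9, agent in 20 µl PBS applied to 1 cm² of CAM inside a plastic ring. After 48 h at 37°C, CAMs fixed in situ, excised and air-dried. Total vessel length measured by image analysis as percent change versus control. At least three experiments, 10–20 eggs per point.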

MCF7 [3] = assay: Induction of apoptosis in human MCF7 cells at 10 uM after 48 hrs by Annexin V-FITC/PI staining based flow cytometry; format: functional, cell-based
MCF7 [4] = assay: Cytotoxicity against human MCF7 cells assessed as reduction in cell number at 10 uM after 48 hrs by MTT assay; format: functional
In short: (§2)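 Cells seeded at 10×10^3 (MCF7) or 15×10^3 (HUVEC, primary from umbilical cords, passages 2-3) per well, exposed to agents at different concentrations up to 10 µM for 48 h. MTT added at 1/10 medium volume, 2 h at 37°C, formazan dissolved in acidified isopropanol, absorbance read at 490 nm. Confirmed by haemocytometer counts. IC50 and maximal percent decrease interpolated from graphs. Mean ± S.E.M. versus untreated cells.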

MCF7 [5] = assay: Cytotoxicity against human MCF7 cells assessed as reduction in cell number after 48 hrs by MTT assay; format: functional, cell-based; conditions: for IC50: MCF7, 48 h; in short: as §2
HUVEC [6] = assay: Cytotoxicity against HUVEC assessed as reduction in cell number at 10 uM after 48 hrs by MTT assay; format: functional, Homo sapiens; in short: as §2
HUVEC [7] = assay: Cytotoxicity against HUVEC assessed as reduction in cell number after 48 hrs by MTT assay; format: functional, cell-based; conditions: Homo sapiens; in short: as §2
MCF7 [8] = assay: Induction of necrosis in human MCF7 cells at 10 uM after 48 hrs by Annexin V-FITC/PI staining based flow cytometry; format: functional, cell-based
MCF7 [9] = assay: Decrease in pleiotrophin protein expression in human MCF7 cell lysate at 10 uM after 24 hrs by Western blot analysis; format: functional, cell-based; in short: as §1
MCF7 [10] = assay: Cytotoxicity against human MCF7 cells assessed as reduction in cell number at 10 uM cotreated with spermidine after 48 hrs by MTT assay; format: functional, cell-based
In short: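 MCF7 cells given the conjugate, the unconjugated artemisinin derivative, spermidine, or the derivative plus spermidine, each at 10 µM, for 48 h. Cell number measured by MTT at 490 nm after formazan solubilisation in acidified isopropanol. Reported as mean ± S.E.M. relative to untreated cells.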

| Compound | Activity (MCF7 [1]) | Activity (MCF7 [2]) | Activity (Chorioallantoic membrane) [%] | Activity (MCF7 [3]) | Efficacy (MCF7 [4]) [%] | Activity (MCF7 [5]) | IC50 (MCF7 [5]) [nM] | Efficacy (HUVEC [6]) [%] | IC50 (HUVEC [7]) [nM] | Activity (MCF7 [8]) | Activity (MCF7 [9]) | Activity (MCF7 [10]) |
| --- | --- | --- | --- | --- | --- | --- | --- | --- | --- | --- | --- | --- |
| COC(=O)N(CCCCN(CCCNC(=O)OCCC[C@H]1O[C@@H]2O[C@@]3(C)CC[C@H]4[C@H](C)CC[C@@H]([C@H]1C)[C@@]24OO3)C(=O)OC)CCCNC(=O)OCCC[C@H]1O[C@@H]2O[C@@]3(C)CC[C@H]4[C@H](C)CC[C@@H]([C@H]1C)[C@@]24OO3 | Active | Active | 22 | inactive | 70 | Dose-dependent effect | 1000 | 27 | 7500 | inactive | Active |  |
| COC(=O)N(CCCCNC(=O)OCCOCCN1C(=O)[C@H](C)[C@@H]2CC[C@@H](C)[C@@H]3CC[C@@]4(C)OO[C@]32[C@H]1O4)CCCNC(=O)OCCOCCN1C(=O)[C@H](C)[C@@H]2CC[C@@H](C)[C@@H]3CC[C@@]4(C)OO[C@]32[C@H]1O4 |  |  |  |  | 39 | Dose-dependent effect | 999 |  |  |  |  |  |
| COC(=O)N(CCCCN(CCCNC(=O)OCCOCCN1C(=O)[C@H](C)[C@@H]2CC[C@@H](C)[C@@H]3CC[C@@]4(C)OO[C@]32[C@H]1O4)C(=O)OC)CCCNC(=O)OCCOCCN1C(=O)[C@H](C)[C@@H]2CC[C@@H](C)[C@@H]3CC[C@@]4(C)OO[C@]32[C@H]1O4 |  |  |  |  | 48 | Dose-dependent effect | 1000 |  |  |  |  |  |
| C[C@H]1[C@@H](O)O[C@@H]2O[C@@]3(C)CC[C@H]4[C@H](C)CC[C@@H]1[C@@]24OO3 [ARTENIMOL] |  |  | 2.8 |  |  |  |  | 28 | 1400 |  |  |  |
| C[C@H]1[C@@H](OCCOCCOC(=O)NCCCCNC(=O)OCCOCCO[C@H]2O[C@@H]3O[C@@]4(C)CC[C@H]5[C@H](C)CC[C@@H]([C@H]2C)[C@@]35OO4)O[C@@H]2O[C@@]3(C)CC[C@H]4[C@H](C)CC[C@@H]1[C@@]24OO3 |  |  |  |  | 50 | Dose-dependent effect | 1000 |  |  |  |  |  |
| C[C@@H]1CC[C@H]2[C@@H](C)C(=O)O[C@@H]3O[C@@]4(C)CC[C@@H]1[C@]32OO4 [ARTEMISININ] | Active | Active | 6.3 | inactive | 14 | Dose-dependent effect |  | 22 | 1100 | inactive | Active |  |
| COC(=O)N(CCCCN(CCCNC(=O)OCCOCCO[C@H]1O[C@@H]2O[C@@]3(C)CC[C@H]4[C@H](C)CC[C@@H]([C@H]1C)[C@@]24OO3)C(=O)OC)CCCNC(=O)OCCOCCO[C@H]1O[C@@H]2O[C@@]3(C)CC[C@H]4[C@H](C)CC[C@@H]([C@H]1C)[C@@]24OO3 |  |  |  |  | 64 | Dose-dependent effect | 1000 |  |  |  |  |  |
| C[C@@H]1CC[C@H]2[C@@H](C)C(=O)N(CCOCCOC(=O)NCCCCNC(=O)OCCOCCN3C(=O)[C@H](C)[C@@H]4CC[C@@H](C)[C@@H]5CC[C@@]6(C)OO[C@]54[C@H]3O6)[C@@H]3O[C@@]4(C)CC[C@@H]1[C@@]23OO4 | Active | Active |  | inactive | 52 | Dose-dependent effect | 999 | 23 | 2300 | inactive | Active |  |
| COC(=O)N(CCCCNC(=O)OCCOCCO[C@H]1O[C@@H]2O[C@@]3(C)CC[C@H]4[C@H](C)CC[C@@H]([C@H]1C)[C@@]24OO3)CCCNC(=O)OCCOCCO[C@H]1O[C@@H]2O[C@@]3(C)CC[C@H]4[C@H](C)CC[C@@H]([C@H]1C)[C@@]24OO3 |  |  |  |  | 11.2 |  |  |  |  |  |  |  |
| C[C@H]1[C@@H](CCCO)O[C@@H]2O[C@]3(C)CC[C@H]4[C@H](C)CC[C@@H]1[C@@]24OO3 |  |  |  |  |  |  |  |  |  |  |  | inactive |
| COC(=O)N(CCCCNC(=O)OCCC[C@H]1O[C@@H]2O[C@@]3(C)CC[C@H]4[C@H](C)CC[C@@H]([C@H]1C)[C@@]24OO3)CCCNC(=O)OCCC[C@H]1O[C@@H]2O[C@@]3(C)CC[C@H]4[C@H](C)CC[C@@H]([C@H]1C)[C@@]24OO3 | inactive | Active | 12 | inactive | 76 | Dose-dependent effect | 1000 | 35 | 1200 | inactive | Active |  |
| C[C@H]1[C@@H](CCCOC(=O)NCCCCNC(=O)OCCC[C@H]2O[C@@H]3O[C@@]4(C)CC[C@H]5[C@H](C)CC[C@@H]([C@H]2C)[C@@]35OO4)O[C@@H]2O[C@@]3(C)CC[C@H]4[C@H](C)CC[C@@H]1[C@@]24OO3 | Active | Active | 14.3 | inactive | 61 | Dose-dependent effect | 1000 | 27 | 3600 | inactive | Active |  |
